Laboratory results published in the RNAGym collection of RNA variant scans (doi:10.1002/anie.201605470).

B1: Osa-1-4 twister ribozyme (parent)
chain: CCGCCUAACACUGCCAAUGCCGGUCCCAAGCCCGGAUAAAAGUGGAGGGGGCGG

Variants of: B1
Assay: self-cleavage, relative activity (ratio to wild type); higher = more cleavage; co-transcriptional
In short: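 A DNA template was synthesised for a 54-nucleotide twister ribozyme from Oryza sativa, with 97 % wild-type base and 1 % of each other base at each of the 48 positions downstream of the cleavage site. The ribozyme cleaved itself co-transcriptionally during 2 h of in vitro transcription at 37 °C. Reverse transcription with a template-switching oligonucleotide, PCR amplification and deep sequencing followed, and cleavage status came from reads with or without upstream sequence. Relative activity is the fraction cleaved normalised to wild type.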

self-cleavage, 0.17:
G49C G50C
G50C U12G
G51A G53U
G51C

self-cleavage, 0.66:
G50U G51A

self-cleavage, 1.02:
G50U

self-cleavage, 0.96:
G50A G54U

self-cleavage, 0.19:
G49A U37C
G51U G53A

self-cleavage, 0.4:
G51U G54U
G51U U37G

self-cleavage, 0.99:
G50A G54C

self-cleavage, 0.25:
G51A U43A
G51U G54A

self-cleavage, 0.9:
G50A G53U

self-cleavage, 0.8:
G50U U18G

self-cleavage, 0.1:
G47U U43A
G48A G51A
G48A U18C
G48C G50C
G48C G50U
G48C G54C
G48C U18C
G48C U18G
G48C U37C
G48U
G48U G53A
G48U G54C
G49C U43C
G49U G54A
G50C G54C
G51A U43G

self-cleavage, 0.45:
G50A U18C
G50C U43C

self-cleavage, 0.03:
G47U U24C
G48A G49C
G48U G49C
G48U U24A
G48U U24C
G49C G53C
G49C U24A

self-cleavage, 0.01:
G48A U24G
G48C U24G
G48U U24G
G49A U24G
G49C U24G

self-cleavage, 0.57:
G47U U18G
G50U G51U

self-cleavage, 0.74:
G50A U37G

self-cleavage, 0.51:
G47U U37G
G51U G54C
G51U U37C

self-cleavage, 0.08:
G47U U43C
G48C U37A
G48C U43A
G48U G53U
G48U U18C
G49A U12A
G49A U43A
G49A U43G
G49C G51U
G49C G54U
G49C U12A
G49C U37G
G49C U43A
G49U U43A
G50C G51C
G50C U24A
G51A U24A
G51A U24C
G51C U37A
G51U U12C

self-cleavage, 0.68:
G50U U43C

self-cleavage, 0.22:
G49A G50C
G51A U12A
G51A U12C

self-cleavage, 0.97:
G50A G54A
G50U U18C

self-cleavage, 0.83:
G51A G54U

self-cleavage, 0.12:
G48C
G49C G51A
G49U G51U
G49U U37A
G50A G51C
G51C G54U
G51C U18A
G51U G53U

self-cleavage, 0.07:
G47U U12A
G47U U12C
G47U U43G
G48A G53C
G48A U12A
G48C G49C
G48C G53U
G48C U12A
G48C U12G
G48C U43C
G48C U43G
G48U G50C
G48U G50U
G48U G51U
G48U U12A
G48U U18A
G49A U43C
G49C
G49C U37C
G49U G53A
G49U G53U
G49U U12G
G51A U12G
G51C G53A

self-cleavage, 0.79:
G50A U18G
G50U G54A

self-cleavage, 0.34:
G48U G54U
G50C U12C
G51C G54C

self-cleavage, 0.39:
G49A G54U
G51A U37A

self-cleavage, 0.13:
G48A U18G
G48U U18G
G49A U37A
G50U U24A
G51C U18C
G51C U18G
G51U U43A

self-cleavage, 0.44:
G50A U12A
G51U

self-cleavage, 0.46:
G47U G54U
G51A U18C

self-cleavage, 0.36:
G50C U43G

self-cleavage, 0.64:
G50A U24C
G51A G53A
G51A U18G

self-cleavage, 0.61:
G50A U18A
G50U G53A

self-cleavage, 0.29:
G49A U18G
G49U U18G
G51U U18C

self-cleavage, 0.06:
G48A U37A
G48A U43A
G48A U43C
G48A U43G
G48C G51U
G48U G53C
G49A U12G
G49C G53A
G49C G54A
G49C U12G
G49U G51C
G49U G54C
G49U U43G
G50C G53C
G51A G53C
G51C G53U
G51C U43A
G51C U43C
G51C U43G

self-cleavage, 0.33:
G49A G51A

self-cleavage, 0.89:
G50U U18A

self-cleavage, 0.09:
G48A G50C
G48A G50U
G48A G53U
G48A U18A
G48C G53A
G48C U18A
G48U U37C
G49A G51C
G49A G53U
G49C U18G
G49U U12A
G50U G53C
G51C G54A
G51U U12A

self-cleavage, 0.24:
G47U U18C

self-cleavage, 1.05:
G50C U37C

self-cleavage, 0.84:
G50A U37C

self-cleavage, 0.23:
G47U U37A
G49A G50U
G49U

self-cleavage, 0.92:
G50U U43A

self-cleavage, 0.14:
G48A
G49C G50U
G51C U37C

self-cleavage, 0.95:
G50C U18A
G50C U18C
G51A G54C

self-cleavage, 0.28:
G47U G54A
G47U U18A
G50U U24C

self-cleavage, 1.06:
G50U U37C

self-cleavage, 0.21:
G48U G50A
G49U G50U

self-cleavage, 0.02:
G47U U24G
G49U U24G
G50A U24G
G50C U24G
G50U U24G
G51A U24G
G51C U24G
G51U U24G

self-cleavage, 0.35:
G50A U43C
G50C U12A
G51U U18G

self-cleavage, 1.04:
G50C U37G
G50U U37G

self-cleavage, 0.11:
G48A G53A
G48A U37C
G48C G51A
G48C G54A
G48U G51A
G48U G54A
G48U U37G
G49A G53A
G49A G54C
G50A U12G
G50C G53A
G50C G53U
G50C U24C
G50U G51C

self-cleavage, 0.31:
G49U G50C
G51U U18A

self-cleavage, 0.15:
G48A G54A
G48A G54C
G49A G51U
G49A G54A
G49U U18A
G50A U43G
G50C G54A
G50U G54C
G51U U37A

self-cleavage, 0.76:
G50A

self-cleavage, 0.16:
G48A G50A
G48A U37G
G48C U37G
G49A U18A
G49A U18C
G49U U18C
G50A G51U

self-cleavage, 0.78:
G50C U37A
G51A U37G

self-cleavage, 0.2:
G48C G54U
G49C G50A
G51A U43C

self-cleavage, 0.77:
G51A

self-cleavage, 0.62:
G50U U12C
G51A U18A

self-cleavage, 0.04:
G48A G49U
G48A G51C
G48A U12C
G48A U12G
G48A U24C
G48C G49U
G48C G51C
G48C U24A
G48C U24C
G48U G49A
G48U G51C
G48U U12C
G48U U43G
G49C G51C
G49C U12C
G49C U43G
G49U G53C
G49U U12C
G49U U24A
G49U U24C
G49U U43C
G51C G53C
G51C U12C
G51C U24A
G51C U24C

self-cleavage, 0.38:
G50A U37A
G50A U43A

self-cleavage, 0.32:
G47U G54C
G49U G51A
G50A G53C
G50C G51U
G50C G54U

self-cleavage, 0.85:
G50U U37A
G51A G54A

self-cleavage, 0.94:
G50A G53A

self-cleavage, 0.82:
G50U U12A
G51A U37C

self-cleavage, 1.03:
G50C

self-cleavage, 0.18:
G49U U37C
G51C U37G

self-cleavage, 0.71:
G50C G51A
G50U U43G

self-cleavage, 0.6:
G50A U24A

self-cleavage, 0.5:
G49U G50A
G50A G51A

self-cleavage, 0.75:
G50C U18G
G50C U43A

self-cleavage, 0.05:
G47U U12G
G47U U24A
G48A G49A
G48A G51U
G48A U24A
G48C G49A
G48C G53C
G48C U12C
G48U G49U
G48U U12G
G48U U37A
G48U U43A
G48U U43C
G49A G53C
G49A U12C
G49A U24A
G49A U24C
G49C G53U
G49C G54C
G49C U18A
G49C U18C
G49C U24C
G49C U37A
G51C U12A
G51C U12G
G51U G53C
G51U U12G
G51U U24A
G51U U24C

self-cleavage, 0.37:
G47U U37C
G48A G54U
G50A U12C
G50U G53U

self-cleavage, 0.47:
G50U U12G

self-cleavage, 0.26:
G49A
G49U G54U

self-cleavage, 0.27:
G49A G50A
G49A U37G

self-cleavage, 0.52:
G50U G54U

self-cleavage, 0.3:
G48C G50A
G49U U37G
